Publication PMC4261236 (Journal of Medicinal Chemistry, 2014)

Columns and labels:
[1] = system: sstr2-transfected HCT116 tumor-bearing female nu/nu mice; test: Biodistribution in tumor-bearing mice; format: in vivo; conditions: for tumor uptake blocked by co-injected Y3-TATE: 4 h p.i., 20 μg Y3-TATE co-injected; for blood clearance (in words): 1 to 4 h p.i.
[2] = system: sstr2-transfected HCT116 tumor-bearing mice; test: Small animal PET/CT imaging; format: in vivo; conditions: 2 h p.i.; for tumor SUV: PET/CT; for tumor SUV, blocked: unlabeled Y3-TATE co-injected to block
[3] = system: sstr2-transfected HCT116 cells; test: Cell internalization assay; format: cell-based, Human; conditions: for maximum internalized tracer: after 2 h at 37 °C, 4 nM tracer
In short: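 sstr2-transfected HCT116 cells (Iscove's, 10% FBS, 1 mM Zeocin) in 12-well plates with 64Cu-labelled tracer at 4 nM final (labelled at >98% yield, used without purification). Surface-bound and internalized activity gamma-counted at 15, 30, 60, 120 and 240 min. Nonspecific binding from 1000-fold excess Y3-TATE. Values normalized to added activity and to BCA protein (%ID/mg).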

[4] = Biodistribution in tumor-bearing mice; format: in vivo; conditions: mouse, liver, intravenous, 1.85 MBq

Molecule | tumor-to-blood ratio (in words) ([1]; 1, 4 and 24 h p.i.) | tumor uptake (in words) ([1]; 4 and 24 h p.i.) | tumor uptake blocked by co-injected Y3-TATE [1] | tumor SUV [2] | tumor SUV, blocked [2] | maximum internalized tracer [3] | tissue uptake at 24 h [4] | blood clearance (in words) [1] | liver uptake (in words) ([1]; 1 h p.i.) | liver uptake (in words) ([1]; 4 and 24 h p.i.) | internalization (in words) ([3]; 37 °C, up to 4 h)
^64Cu-CB-TE1A1P–Y3-TATE [^64Cu-1A1P] | significantly higher than both ^64Cu-AP-1 and ^64Cu-KP-1 at all time points | significantly higher tumor uptake than ^64Cu-KP-1 and ^64Cu-AP-1 | 95% | 2.8 ± 0.4 | 0.19 ± 0.02 |  |  |  |  |  | 
C[C@@H](O)[C@H](NC(=O)[C@@H]1CSSC[C@H](NC(=O)[C@@H](Cc2ccccc2)NC(=O)CCCCCn2nnc3c2-c2ccccc2N(C(=O)CCNC(=O)CN2CCCN4CCN(CCCN(CP(=O)(O)O)CC4)CC2)Cc2ccccc2-3)C(=O)N[C@@H](Cc2ccc(O)cc2)C(=O)N[C@H](Cc2c[nH]c3ccccc23)C(=O)N[C@@H](CCCCN)C(=O)N[C@@H]([C@@H](C)O)C(=O)N1)C(=O)O (single isomer, unassigned) [^64Cu-AP-1, ^64Cu-CB-TE1A1P–DBCO–Y3-TATE, metal not drawn] |  |  | 63% | 4.6 ± 0.8 | 0.47 ± 0.18 | 45 ± 3 %ID/mg | < 1 %ID/g | significantly slower than the blood clearance of ^64Cu-1A1P | significantly higher than that of ^64Cu-KP-1 and ^64Cu-1A1P |  | 
C[C@@H](O)[C@H](NC(=O)[C@@H]1CSSC[C@H](NC(=O)[C@@H](Cc2ccccc2)NC(=O)CCCCCn2nnc3c2-c2ccccc2N(C(=O)CCNC(=O)CCOCCOCCOCCOCCOCCC(=O)NCCCCC(C(=O)O)N2CCCN4CCN(CCCN(CP(=O)(O)O)CC4)CC2)Cc2ccccc2-3)C(=O)N[C@@H](Cc2ccc(O)cc2)C(=O)N[C@H](Cc2c[nH]c3ccccc23)C(=O)N[C@@H](CCCCN)C(=O)N[C@@H]([C@@H](C)O)C(=O)N1)C(=O)O (some centres unmarked) [^64Cu-KP-1, ^64Cu-CB-TE1K1P–PEG4–DBCO–Y3-TATE, metal not drawn] |  |  | 84% | 3.2 ± 0.2 | 0.21 ± 0.06 |  | < 1 %ID/g | significantly slower than the blood clearance of ^64Cu-1A1P |  | lower uptake in the liver than ^64Cu-AP-1 and ^64Cu-1A1P | 
C[C@@H](O)[C@H](NC(=O)[C@@H]1CSSC[C@H](NC(=O)[C@@H](Cc2ccccc2)NC(=O)CCCCCn2nnc3c2-c2ccccc2N(C(=O)CCNC(=O)CN2CCCN4CCN(CCCN(CP(=O)(O)O)CC4)CC2)Cc2ccccc2-3)C(=O)N[C@@H](Cc2ccc(O)cc2)C(=O)N[C@H](Cc2c[nH]c3ccccc23)C(=O)N[C@@H](CCCCN)C(=O)N[C@@H]([C@@H](C)O)C(=O)N1)C(=O)O (single isomer, unassigned) [^64Cu-AP-3, ^64Cu-CB-TE1A1P–DBCO–Y3-TATE, metal not drawn] |  |  |  |  |  |  |  |  |  |  | slower internalization which was not saturated after 4 h
C[C@@H](O)[C@H](NC(=O)[C@@H]1CSSC[C@H](NC(=O)[C@@H](Cc2ccccc2)NC(=O)CCCCCn2nnc3c2-c2ccccc2N(C(=O)CCNC(=O)CN2CCCN4CCN(CCCN(CP(=O)(O)O)CC4)CC2)Cc2ccccc2-3)C(=O)N[C@@H](Cc2ccc(O)cc2)C(=O)N[C@H](Cc2c[nH]c3ccccc23)C(=O)N[C@@H](CCCCN)C(=O)N[C@@H]([C@@H](C)O)C(=O)N1)C(=O)O (single isomer, unassigned) [^64Cu-AP-2, ^64Cu-CB-TE1A1P–DBCO–Y3-TATE, metal not drawn] |  |  |  |  |  | 73 ± 7 %ID/mg |  |  |  |  | 
